Results as given in ChEMBL document CHEMBL5338759, “N-Phenyl-1-(phenylsulfonyl)-1H-1,2,4-triazol-3-amine as a New Class of HIV-1 Non-nucleoside Reverse Transcriptase Inhibitor” (J Med Chem, 2023).

Legend:
[1] = AUC (0 to 24 hrs) in BALB/c mouse plasma at 250 mg/kg, IG measured at 0.5 to 24 hrs by HPLC-MS analysis; format: ADME, organism-based; set-up: time upper 24 hrs, time lower 0.5 hrs, dose 250 mg/kg, route ig; details: po
Procedure, shortened: (§1)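 Mice averaging 20 g (24 animals) were fasted 1 h before and 1 h after dosing. They received 250 mg/kg as 0.5 ml suspension in 1% CMC, 0.05% Tween 80 by intragastric intubation. Blood and brain were taken after decapitation at 0.5, 1, 2, 3, 5, 8 and 24 h (3 per time point). Plasma was frozen at -20°C and brain at -120 °C. Quantification was by UPLC-HRMS (ESI+, EIC m/z 476.0691) against plasma-matrix standards. Parameters were derived by noncompartmental analysis; LLOQ 5 ng/ml, with values below it set to 2.5.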

[2] = AUC (0 to 24 hrs) in BALB/c mouse brain at 250 mg/kg, IG measured at 0.5 to 24 hrs by HPLC-MS analysis; format: ADME, organism-based; set-up: dose 250 mg/kg, time 0.5-24 hrs, route ig; details: po; procedure, shortened: as §1
[3] = AUC (0 to infinity) in BALB/c mouse plasma at 250 mg/kg, IG measured at 0.5 to 24 hrs by HPLC-MS analysis; format: ADME, organism-based; set-up: time 0.5-24 hrs, dose 250 mg/kg, route ig; details: in vivo, po; procedure, shortened: as §1
[4] = Cmax in BALB/c mouse plasma at 250 mg/kg, IG measured at 0.5 to 24 hrs by HPLC-MS analysis; format: ADME, organism-based; set-up: time lower 0.5 hrs, dose 250 mg/kg, time upper 24 hrs, route ig; details: in vivo, po
Procedure, shortened: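 Mice (~20 g; food withheld 1 h before and after dosing), single dose as 0.5 ml suspension in 1% CMC/0.05% Tween 80 by gavage. Three animals per time point (0.5–24 h). Heparinized plasma frozen at -20°C, quantified by UPLC-ESI(+)-QTOF-MS (EIC m/z 476.0691) against plasma-matrix standards. LLOQ 5 ng/ml, lower values set to 2.5 ng/ml. Noncompartmental analysis.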

[5] = Half life in BALB/c mouse brain at 250 mg/kg, IG measured at 0.5 to 24 hrs by HPLC-MS analysis; format: ADME, organism-based; details: in vivo, po, time 0.5-24 hrs; procedure, shortened: as §1
[6] = Acute toxicity in BALB/c mouse at 2000 mg/kg, IG measured for 14 days; format: organism-based; details: in vivo, po, 336 h, time 14 day
Procedure, shortened: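 Male Balb/C mice, 5–6 weeks old and 19–21 g, were deprived of food and water for 1.5–2 h. They were given a single intragastric 2000 mg/kg dose at 0.5 ml/20 g, prepared just before use. Controls received 0.5 ml of 1% starch gel intragastrically. There were 5 mice per group, observed for 14 days for condition and weight; weight was compared by Šídák's multiple comparisons test.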

[7] = Subacute toxicity in BALB/c mouse assessed as pathological change in lungs at 25 to 250 mg/kg, IG measured daily for 30 days by H and E staining based histological analysis; format: organism-based; details: in vivo, po, 720 h, dose 25-250 mg/kg, time 30 day
Procedure, shortened: (§2)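 Male Balb/C mice (17 per group) received 25 or 250 mg/kg intragastrically in 1% starch gel once daily for 30 days, against starch gel controls. Internal organs were examined macroscopically after the study. Sections were paraffin-embedded and stained with hematoxylin and eosin.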

[8] = Subacute toxicity in BALB/c mouse assessed as pathological change in stomach at 25 to 250 mg/kg, IG measured daily for 30 days by H and E staining based histological analysis; format: organism-based; details: in vivo, po, 720 h, dose 25-250 mg/kg, time 30 day; procedure, shortened: as §2
[9] = Subacute toxicity in BALB/c mouse assessed as reduction in RBC count at 25 to 250 mg/kg, IG measured daily for 30 days; format: organism-based, Erythrocyte; details: in vivo, po, 720 h, dose 25-250 mg/kg, time 30 day
[10] = Subacute toxicity in BALB/c mouse assessed as reduction in WBC count at 25 to 250 mg/kg, IG measured daily for 30 days; format: organism-based; details: in vivo, po, 720 h, dose 25-250 mg/kg, time 30 day
[11] = Subacute toxicity in BALB/c mouse assessed as reduction in platelets count at 25 to 250 mg/kg, IG measured daily for 30 days; format: organism-based; details: in vivo, po, 720 h, dose 25-250 mg/kg, time 30 day
[12] = Subacute toxicity in BALB/c mouse assessed as effect on liver weight at 25 to 250 mg/kg, IG measured daily for 30 days; format: organism-based; details: in vivo, po, 720 h, dose 25-250 mg/kg, time 30 day

N#C/C=C/c1ccc2c(S(=O)(=O)n3nc(Nc4ccc(C#N)c(Cl)c4)nc3N)cccc2c1
AUC(0-t) [1]: 397 µg·h/mL
AUC(0-t) [2]: 142 µg·h/mL
AUC [3]: 427.7 µg·h/mL
Cmax [4]: 81.4 ng/mL
t1/2 [5]: 11.5 h
Activity [6]: Non-Toxic
Activity [7]: Non-Toxic
Activity [8]: Non-Toxic
Activity [9]: Non-Toxic
Activity [10]: Non-Toxic
Activity [11]: Non-Toxic
Activity [12]: Non-Toxic
